Results taken from ChEMBL document CHEMBL4177769, “Highly Selective and Potent Ectonucleotide Pyrophosphatase-1 (NPP1) Inhibitors Based on Uridine 5'-Pα,α-Dithiophosphate Analogues” (J Med Chem, 2018).

Tests used:
[1] = molecular target: T1, Ectonucleotide pyrophosphatase/phosphodiesterase family member 3 (Homo sapiens) (UniProt O14638); experiment: Inhibition of human NPP3 at 100 uM using pNP-TMP as substrate preincubated for 3 mins followed by substrate addition measured after 15 mins
T1 sequence (whole entry): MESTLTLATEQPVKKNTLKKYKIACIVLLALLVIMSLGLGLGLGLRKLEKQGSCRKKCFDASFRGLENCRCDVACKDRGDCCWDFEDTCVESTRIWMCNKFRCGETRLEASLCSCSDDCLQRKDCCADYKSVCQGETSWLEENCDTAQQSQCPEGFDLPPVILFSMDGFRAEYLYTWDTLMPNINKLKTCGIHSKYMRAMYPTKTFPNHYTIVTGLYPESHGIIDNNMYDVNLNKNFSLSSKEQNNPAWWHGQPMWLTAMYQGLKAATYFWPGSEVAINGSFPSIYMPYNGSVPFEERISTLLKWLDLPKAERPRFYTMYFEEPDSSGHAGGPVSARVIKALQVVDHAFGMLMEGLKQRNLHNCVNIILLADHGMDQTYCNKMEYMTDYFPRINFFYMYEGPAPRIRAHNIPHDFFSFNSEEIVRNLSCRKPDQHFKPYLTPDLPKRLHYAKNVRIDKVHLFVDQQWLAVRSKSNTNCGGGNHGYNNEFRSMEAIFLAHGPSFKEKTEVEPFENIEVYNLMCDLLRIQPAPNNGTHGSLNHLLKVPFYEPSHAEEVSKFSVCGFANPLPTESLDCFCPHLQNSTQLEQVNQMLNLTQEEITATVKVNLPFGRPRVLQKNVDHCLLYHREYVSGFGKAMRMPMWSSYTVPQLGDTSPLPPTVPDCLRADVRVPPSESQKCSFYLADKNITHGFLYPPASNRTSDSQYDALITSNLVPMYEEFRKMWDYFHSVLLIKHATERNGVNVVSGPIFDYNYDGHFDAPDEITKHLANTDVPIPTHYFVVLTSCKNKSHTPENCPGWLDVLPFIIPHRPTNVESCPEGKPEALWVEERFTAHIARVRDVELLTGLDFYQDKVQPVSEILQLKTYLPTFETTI
Summary of the method: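 Human NPP1 (4−5 μg) or NPP3 (12−14 μg) cell lysate in mM 1 CaCl2, 140 NaCl, 5 KCl, 50 Tris pH 8.5, 37 °C. Compound at 100 μM, 3 min preincubation, 100 μM pNP-TMP substrate. p-Nitrophenol read at 405 nm after 15 min. Blank with enzyme added at end subtracted. Activity without compound taken as 100%. At least two independent experiments in triplicate.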

[2] = Drug level treated with UTP 5'-O-Palpha,alpha-dithiophosphate at 2 mM at pH 1.7 at room temperature after 23 days by 31P NMR method; type: physicochemical; conditions: pH 1.7, 552 h, 2000 µM
[3] = Drug metabolism at 2 mM at acidic pH after 5 days by 31P NMR method; type: physicochemical; conditions: read-out: Drug metabolism
[4] = molecular target: T2, Ectonucleoside triphosphate diphosphohydrolase 1 (Homo sapiens) (UniProt P49961); experiment: Activation of human NTPDase1 using ATP as substrate preincubated for 3 mins followed by substrate addition measured after 10 mins by malachite green reagent-based assay relative to control
T2 sequence (whole entry): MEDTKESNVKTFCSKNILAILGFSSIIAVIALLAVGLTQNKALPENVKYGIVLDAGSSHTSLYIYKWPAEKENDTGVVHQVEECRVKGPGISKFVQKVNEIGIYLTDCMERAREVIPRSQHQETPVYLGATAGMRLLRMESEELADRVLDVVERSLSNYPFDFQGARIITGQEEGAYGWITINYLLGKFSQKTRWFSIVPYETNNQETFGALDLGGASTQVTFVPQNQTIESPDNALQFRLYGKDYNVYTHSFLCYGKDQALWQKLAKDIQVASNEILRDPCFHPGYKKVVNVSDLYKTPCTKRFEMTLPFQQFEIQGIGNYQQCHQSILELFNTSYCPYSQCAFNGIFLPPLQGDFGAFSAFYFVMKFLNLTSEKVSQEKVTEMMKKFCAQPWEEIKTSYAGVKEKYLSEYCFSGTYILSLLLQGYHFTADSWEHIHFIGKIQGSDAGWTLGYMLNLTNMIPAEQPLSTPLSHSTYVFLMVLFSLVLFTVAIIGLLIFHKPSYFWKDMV
Summary of the method: (§1)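 Compound at 100 μM, 3 min preincubation, 100 μM ATP, 10 min. Stopped with malachite green; Pi read at 630 nm. Blank with enzyme added after stop subtracted. Activity with ATP alone taken as 100%.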

[5] = molecular target: T3, Ectonucleoside triphosphate diphosphohydrolase 2 (Homo sapiens) (UniProt Q9Y5L3); experiment: Activation of human NTPDase2 using ATP as substrate preincubated for 3 mins followed by substrate addition measured after 10 mins by malachite green reagent-based assay relative to control; summary of the method: as §1
T3 sequence (whole entry): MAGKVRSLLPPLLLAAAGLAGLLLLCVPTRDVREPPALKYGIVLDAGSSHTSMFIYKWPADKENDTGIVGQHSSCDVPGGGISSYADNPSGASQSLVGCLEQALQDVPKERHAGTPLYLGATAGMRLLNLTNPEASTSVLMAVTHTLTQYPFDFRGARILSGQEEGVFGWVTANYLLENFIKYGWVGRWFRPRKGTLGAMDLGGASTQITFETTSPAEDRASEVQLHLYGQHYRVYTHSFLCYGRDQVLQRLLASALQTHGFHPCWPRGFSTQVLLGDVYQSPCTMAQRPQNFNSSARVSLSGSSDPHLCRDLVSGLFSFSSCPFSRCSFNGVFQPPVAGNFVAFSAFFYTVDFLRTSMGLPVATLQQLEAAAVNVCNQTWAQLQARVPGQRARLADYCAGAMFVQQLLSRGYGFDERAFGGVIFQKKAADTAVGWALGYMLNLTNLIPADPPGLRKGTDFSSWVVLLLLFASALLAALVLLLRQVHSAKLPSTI

[6] = molecular target: T4, Ectonucleoside triphosphate diphosphohydrolase 8 (Homo sapiens) (UniProt Q5MY95); experiment: Activation of human NTPDase8 using ATP as substrate preincubated for 3 mins followed by substrate addition measured after 10 mins by malachite green reagent-based assay relative to control; summary of the method: as §1
T4 sequence (whole entry): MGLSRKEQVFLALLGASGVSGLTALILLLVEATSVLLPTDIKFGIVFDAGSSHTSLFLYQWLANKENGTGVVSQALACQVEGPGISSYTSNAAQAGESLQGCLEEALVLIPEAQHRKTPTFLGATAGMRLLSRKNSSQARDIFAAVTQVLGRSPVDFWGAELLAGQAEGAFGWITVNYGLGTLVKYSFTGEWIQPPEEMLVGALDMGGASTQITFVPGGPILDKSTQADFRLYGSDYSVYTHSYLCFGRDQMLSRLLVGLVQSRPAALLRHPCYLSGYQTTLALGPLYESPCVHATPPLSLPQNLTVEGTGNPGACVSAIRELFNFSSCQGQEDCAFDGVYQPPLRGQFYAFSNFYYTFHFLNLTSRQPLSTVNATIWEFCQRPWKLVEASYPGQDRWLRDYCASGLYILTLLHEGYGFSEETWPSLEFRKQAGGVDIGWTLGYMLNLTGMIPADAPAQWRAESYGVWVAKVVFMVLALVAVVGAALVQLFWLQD

Structure (SMILES) | inhibition [1] [%] | Drug metabolism [2] | degraded at 120 h, 2000 µM [3] [%] | Activity [4] [%] | Activity [5] [%] | Activity [6] [%]
O=c1ccn([C@@H]2O[C@H](COP(=S)(S)OP(=O)(O)O)[C@@H](O)[C@H]2O)c(=O)[nH]1 (stereo partly drawn) | 21 | Metabolite_Detected |  |  |  | 
O=c1ccn([C@@H]2O[C@H](COP(=S)(S)OP(=O)(O)CP(=O)(O)O)[C@@H](O)[C@H]2O)c(=O)[nH]1 (stereo partly drawn) | 21 |  | 2 |  |  | 
O=c1ccn([C@@H]2O[C@H](COP(=S)(S)OP(=O)(O)OP(=O)(O)O)[C@@H](O)[C@H]2O)c(=O)[nH]1 (stereo partly drawn) |  |  | 11 | 7 to 27 | 7 to 27 | 7 to 27
